ChEMBL document CHEMBL1157626, “A concise synthesis of 1,4-dihydro-[1,4]diazepine-5,7-dione, a novel 7-TM receptor ligand core structure with melanocortin receptor agonist activity” (Bioorg Med Chem, 2010)
Active and inactive are the calls of the source. No cut-off for these calls is given here.

What was measured:
[1] = target: T1, Melanocyte-stimulating hormone receptor (Homo sapiens, UniProt Q01726); experiment: Agonist activity at human MC1R expressed in CHO cells at 10 uM after 4 hrs by luciferase reporter gene assay relative to alpha-melanocyte stimulating hormone; assay type: functional, cell-based
Method in brief: (§1)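 CHO-6xCRE-luc+ cells expressing the human receptor, plated at 4000 cells/well in DMEM/F12 with 10% FBS 48 h before assay. Switched to serum-free medium 16 h before compound addition, then incubated 4 h at 37 °C. Luciferase read after 10 min dark adaptation. Activity expressed as % of fold stimulation by 1 × 10^-7 M NDP-aMSH (duplicate control wells).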
Target sequence in this assay (Q01726 whole entry, looked up): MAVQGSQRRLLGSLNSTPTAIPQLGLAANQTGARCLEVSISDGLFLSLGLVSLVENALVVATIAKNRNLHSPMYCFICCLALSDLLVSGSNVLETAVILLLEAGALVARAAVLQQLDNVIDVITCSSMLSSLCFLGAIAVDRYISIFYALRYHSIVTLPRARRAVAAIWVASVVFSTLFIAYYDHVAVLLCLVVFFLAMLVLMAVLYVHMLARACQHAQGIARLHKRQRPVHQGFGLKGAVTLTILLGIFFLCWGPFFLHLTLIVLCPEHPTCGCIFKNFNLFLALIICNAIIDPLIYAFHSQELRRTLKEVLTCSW

[2] = target: T2, Melanocortin receptor 4 (Homo sapiens, UniProt P32245); experiment: Agonist activity at human MC4R expressed in CHO cells after 4 hrs by luciferase reporter gene assay; assay type: functional, cell-based; method in brief: as §1
T2 sequence (P32245 whole entry): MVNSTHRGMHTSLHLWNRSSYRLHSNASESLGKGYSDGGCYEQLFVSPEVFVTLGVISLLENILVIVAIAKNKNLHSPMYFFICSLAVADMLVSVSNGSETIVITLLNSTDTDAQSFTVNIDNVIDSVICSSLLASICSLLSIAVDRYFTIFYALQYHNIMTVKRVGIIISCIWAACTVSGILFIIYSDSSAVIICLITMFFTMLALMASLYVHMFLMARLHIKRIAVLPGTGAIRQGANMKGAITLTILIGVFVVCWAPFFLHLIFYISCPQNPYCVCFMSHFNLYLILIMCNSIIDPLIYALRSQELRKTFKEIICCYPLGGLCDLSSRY

[3] = target: T2, Melanocortin receptor 4; experiment: Agonist activity at human MC4R expressed in CHO cells at 10 uM after 4 hrs by luciferase reporter gene assay relative to alpha-melanocyte stimulating hormone; assay type: functional, cell-based; method in brief: as §1
[4] = target: T1, Melanocyte-stimulating hormone receptor; experiment: Agonist activity at human MC1R expressed in CHO cells after 4 hrs by luciferase reporter gene assay; assay type: functional, cell-based; method in brief: as §1
Target sequence in this assay (Q01726 whole entry): as the sequence (Q01726 whole entry, looked up) above

[5] = target: T2, Melanocortin receptor 4; experiment: Agonist activity at human MC4R expressed in CHO cells after 4 hrs by luciferase reporter gene assay relative to alpha-melanocyte stimulating hormone; assay type: functional, cell-based; method in brief: as §1
[6] = target: T1, Melanocyte-stimulating hormone receptor; experiment: Agonist activity at human MC1R expressed in CHO cells after 4 hrs by luciferase reporter gene assay relative to alpha-melanocyte stimulating hormone; assay type: functional, cell-based; parameters: concentration or dose not given beside the values; method in brief: as §1
Target sequence in this assay (Q01726 whole entry, looked up): as above

[7] = species: Homo sapiens; experiment: Selectivity for human MC1R over human MC4R
[8] = tested on: Rattus norvegicus; experiment: Anorexigenic activity in lean Sprague-Dawley rat assessed as suppression of peptide YY-induced food intake at 100 pmol, icv administered 15 mins before peptide YY challenge measured for 3 hrs; assay type: functional, organism-based
Method in brief: (§2)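 Lean Sprague-Dawley rats (~400 g) with third-ventricle cannulae. Saline or 1 nmol SHU9119 given ICV 30 min before vehicle (2% DMSO/saline) or test compound ICV. 0.23 nmol PYY given ICV 15 min later. Powdered chow intake logged every half hour for 3 h. N = 7–8 per group.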

[9] = tested on: Rattus norvegicus; experiment: Anorexigenic activity in lean Sprague-Dawley rat assessed as suppression of peptide YY-induced food intake at 100 pmol, icv administered 15 mins before peptide YY challenge measured for 3 hrs in presence of MC4R antagonist SHU9119; assay type: functional, organism-based; method in brief: as §2

SMILES | EC50 ([2]; read-out: EC50) | Efficacy [3] | Activity [5] | EC50 ([2]; read-out: pEC50 (converted)) | Activity [6] | EC50 ([4]; read-out: pEC50 (converted)) | further results
COc1ccc(N(C(=O)CN2C=CN(c3ccccc3)C(=O)[C@@H](Cc3n[nH]c4ccccc34)C2=O)C(C)C)cc1 | > 30000 nM | 14% | – | – | – | 1550 nM | –
O=C1[C@@H](Cc2n[nH]c3ccccc23)C(=O)N(c2ccccc2)C=CN1CC(=O)N1CCCCc2ccccc21 | – | – | 27 | 100 nM | 86% | 1.58 nM | –
COc1ccc(N(C(=O)CN2C=CN(c3ccccc3)C(=O)C(Cc3n[nH]c4cc(F)ccc34)C2=O)C(C)C)cc1 (racemic) | – | – | 39 | 355 nM | 83% | – | –
COc1ccc(N(C(=O)CN2C=CN(c3ccccc3)C(=O)C(Cc3cc[nH]n3)(Cc3n[nH]c4ccccc34)C2=O)C(C)C)cc1 (racemic) | – | – | 16 | 1050 nM | 30% | 398 nM | –
CC(C)N(C(=O)CN1C=CN(c2ccccc2)C(=O)C(Cc2n[nH]c3ccccc23)C1=O)c1ccc(OC(F)(F)F)cc1 (racemic) | – | – | 78 | 151 nM | 91% | – | –
COc1ccc(N(C(=O)CN2C=CN(c3ccccc3)C(=O)C(Cc3n[nH]c4ccccc34)(OC)C2=O)C(C)C)cc1 (racemic) | – | – | 74 | 166 nM | 58% | 1380 nM | –
CCn1nc(CC2C(=O)N(CC(=O)N(c3ccc(OC)cc3)C(C)C)C=CN(c3ccccc3)C2=O)c2ccccc21 (racemic) | > 30000 nM | 5% | – | – | – | – | Efficacy [1]: 2%; EC50 ([4]; read-out: EC50): > 30000 nM
O=C(CN1C=CN(c2ccccc2)C(=O)C(Cc2n[nH]c3ccccc23)C1=O)CP(=O)(Oc1ccccc1)Oc1ccccc1 (racemic) | > 30000 nM | 5% | – | – | – | – | Efficacy [1]: 1%; EC50 ([4]; read-out: EC50): > 30000 nM
CC(C)N(C(=O)CN1C=CN(c2ccccc2)C(=O)C(Cc2n[nH]c3ccccc23)C1=O)c1ccc(N2CCOCC2)cc1 (racemic) | > 30000 nM | 3% | – | – | 22% | 832 nM | –
CC(C)N(C(=O)CN1C=CN(c2ccccc2)C(=O)C(Cc2n[nH]c3cc(F)ccc23)C1=O)c1ccccc1 (racemic) | – | – | 19 | 537 nM | 51% | 186 nM | –
O=C(CN1C=CN(c2ccccc2)C(=O)C(Cc2n[nH]c3ccccc23)C1=O)CP(=O)(O)Oc1ccccc1 (racemic) | > 30000 nM | 4% | – | – | – | – | Efficacy [1]: 3%; EC50 ([4]; read-out: EC50): > 30000 nM
O=C1C(Cc2n[nH]c3cc(F)ccc23)C(=O)N(c2ccccc2)C=CN1CC(=O)N1CCCCc2ccccc21 (racemic) | – | – | 16 | 437 nM | 61% | – | Selectivity ratio [7]: > 100
CC(C)N(C(=O)CN1C=CN(c2ccccc2)C(=O)C(Cc2n[nH]c3ccccc23)C1=O)c1ccc(F)cc1 (racemic) | – | – | 22 | 282 nM | 54% | – | –
COc1ccc(N(C(=O)CN2C=CN(C3CCCCC3)C(=O)C(Cc3ccccc3)C2=O)C(C)C)cc1 (racemic) | > 30000 nM | 0% | – | – | – | – | Efficacy [1]: 0%; EC50 ([4]; read-out: EC50): > 30000 nM
O=C1C(Cc2n[nH]c3ccccc23)C(=O)N(c2ccccc2)C=CN1CC(=O)N1CCCCc2ccccc21 (racemic) | – | – | 17 | 324 nM | 61% | – | –
CC(C)N(C(=O)CN1C=CN(c2ccccc2)C(=O)C(Cc2n[nH]c3ccccc23)C1=O)c1ccccc1 (racemic) | – | – | 22 | 3240 nM | 42% | 708 nM | –
COc1ccc(N(C(=O)CN2C=CN(c3cccnc3)C(=O)C(Cc3n[nH]c4ccccc34)C2=O)C(C)C)cc1 (racemic) | – | – | 31 | 2880 nM | 60% | 178 nM | –
CC(C)N(C(=O)CN1C=CN(c2ccccc2)C(=O)C(Cc2n[nH]c3ccccc23)C1=O)c1ccc(O)cc1 (single isomer, unassigned; form 1) [listing 1 of 2 here] | – | – | – | 1000 nM | – | – | –
CC(C)N(C(=O)CN1C=CN(c2ccccc2)C(=O)C(Cc2n[nH]c3ccccc23)C1=O)c1ccc(O)cc1 (single isomer, unassigned; form 2) [listing 1 of 2 here] | > 30000 nM | – | – | – | – | 52.5 nM | –
CC(C)N(C(=O)CN1C=CN(c2ccccc2)C(=O)C(Cc2n[nH]c3ccccc23)C1=O)c1ccc(O)cc1 (single isomer, unassigned; form 2) [listing 2 of 2 here] | – | 5% | – | – | 16% | – | –

Second part, led by results:

EC50 ([2]; read-out: EC50) | Efficacy [3] | Activity [5] | EC50 ([2]; read-out: pEC50 (converted)) | Activity [6] | EC50 ([4]; read-out: pEC50 (converted)) | SMILES | further results
> 30000 nM | 0% | – | – | – | – | CC(C)N(C(=O)CN1C=CN(c2ccccc2)C(=O)[C@@H](Cc2n[nH]c3cc(F)ccc23)C1=O)c1ccccc1 | Efficacy [1]: 2%; EC50 ([4]; read-out: EC50): > 30000 nM
– | – | 20 | 794 nM | 76% | 61.7 nM | O=C1[C@H](Cc2n[nH]c3ccccc23)C(=O)N(c2ccccc2)C=CN1CC(=O)N1CCCCc2ccccc21 | –
– | – | 23 | 1260 nM | 79% | 35.5 nM | CC(C)N(C(=O)CN1C=CN(c2ccccc2)C(=O)[C@H](Cc2n[nH]c3cc(F)ccc23)C1=O)c1ccccc1 | –
> 30000 nM | 3% | – | – | – | – | CC(C)N(C(=O)CN1C=CN(c2ccccc2)C(=O)[C@@H](Cc2n[nH]c3ccccc23)C1=O)c1ccccc1 | Efficacy [1]: 9%; EC50 ([4]; read-out: EC50): > 30000 nM
– | – | 26 | 1070 nM | 54% | 295 nM | CC(C)N(C(=O)CN1C=CN(c2ccccc2)C(=O)[C@H](Cc2n[nH]c3ccccc23)C1=O)c1ccccc1 | –
– | – | 31 | 661 nM | 65% | 12.6 nM | COc1ccc(N(C(=O)CN2C=CN(c3cccnc3)C(=O)C(Cc3n[nH]c4cc(F)ccc34)C2=O)C(C)C)cc1 (racemic) | –
– | – | 52 | 44.7 nM | 33% | 2950 nM | COC1(Cc2n[nH]c3ccccc23)C(=O)N(CC(=O)N(c2ccc(F)cc2)C(C)C)C=CN(c2ccccc2)C1=O (racemic) | –
> 30000 nM | 6% | – | – | 59% | 794 nM | COc1ccc(N(C(=O)CN2C=CN(Cc3ccccc3)C(=O)C(Cc3n[nH]c4ccccc34)C2=O)C(C)C)cc1 (racemic) | –
> 30000 nM | 5% | – | – | – | – | COc1ccc(N(C(=O)CN2C=CN(c3ccccc3)C(=O)C(Cc3nn(C)c4ccccc34)C2=O)C(C)C)cc1 (racemic) | Efficacy [1]: 6%; EC50 ([4]; read-out: EC50): > 30000 nM
> 30000 nM | 5% | – | – | 62% | 3720 nM | CC(C)N(C(=O)CN1C=CN(C)C(=O)C(Cc2n[nH]c3cc(F)ccc23)C1=O)c1ccc(F)cc1 (racemic) | –
– | – | 19 | 178 nM | 53% | – | CC(C)N(C(=O)CN1C=CN(c2ccccc2)C(=O)C(Cc2n[nH]c3cc(F)ccc23)C1=O)c1ccc(F)cc1 (racemic) | –
– | – | 45 | 708 nM | 68% | – | COc1ccc(N(C(=O)CN2C=CN(c3ccccc3)C(=O)C(Cc3n[nH]c4ccccc34)C2=O)C(C)C)cc1 (racemic) | inhibition [8]: Active; inhibition [9]: inactive
> 30000 nM | 19% | – | – | – | – | COc1ccc(N(C(=O)CN2C=CN(C3CCCCC3)C(=O)C(Cc3n[nH]c4ccccc34)C2=O)C(C)C)cc1 (racemic) | Efficacy [1]: 25%; EC50 ([4]; read-out: EC50): > 30000 nM
– | – | – | 1000 nM | – | 550 nM | CC(C)N(C(=O)CN1C=CN(c2ccccc2)C(=O)C(Cc2n[nH]c3ccccc23)C1=O)c1ccc(O)cc1 (racemic) [listing 1 of 2 here] | –
– | – | 30 | – | 54% | – | CC(C)N(C(=O)CN1C=CN(c2ccccc2)C(=O)C(Cc2n[nH]c3ccccc23)C1=O)c1ccc(O)cc1 (racemic) [listing 2 of 2 here] | –
– | – | 44 | – | 79% | – | CC(C)N(C(=O)CN1C=CN(c2ccccc2)C(=O)C(Cc2n[nH]c3ccccc23)C1=O)c1ccc(O)cc1 (single isomer, unassigned; form 1) [listing 2 of 2 here] | –
